Test results taken from ChEMBL document CHEMBL1158603, “S-aryltriazole acyclonucleosides: synthesis and biological evaluation against hepatitis C virus” (Bioorg Med Chem Lett, 2010).
The source made the active and inactive calls. The rule behind the calls is not given here.

System: Hepatitis C virus
Assay: Antiviral activity against HCV infected in human HuH5.2 cells assessed as inhibition of subgenomic RNA replication after 4 days by Steady-Glo luciferase assay
Assay type: functional, organism-based
Conditions: Hepacivirus hominis
Method in brief: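 Huh-5-2 replicon cells seeded at 5000/well in complete DMEM with 250 µg/mL G418, grown 24 h at 37 °C (5% CO2). Medium then replaced by threefold serial dilutions of compound in complete DMEM without G418. After 4 days at 37 °C, medium removed and luciferase activity read by luminescence.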

Row | SMILES | Activity
1 | NC(=O)c1nc(Sc2ccc(Cl)cc2)n(COCCO)n1 | inactive
2 | NC(=O)c1nc(Sc2cccc(F)c2)n(COCCO)n1 | inactive
3 | COC(=O)c1nc(Sc2ccc(C(C)(C)C)cc2)n(COCCOC(C)=O)n1 | inactive
4 | NC(=O)c1nc(Sc2cccc(C(F)(F)F)c2)n(COCCO)n1 | inactive
5 | COC(=O)c1nc(Sc2ccccc2)n(COCCOC(C)=O)n1 | inactive
6 | NC(=O)c1nc(Sc2ccc(C(F)(F)F)cc2)n(COCCO)n1 | inactive
7 | COc1ccc(Sc2nc(C(N)=O)nn2COCCO)cc1 | inactive
8 | COC(=O)c1nc(Sc2ccc(F)cc2)n(COCCOC(C)=O)n1 | inactive
9 | CCCSc1nc(C(=O)OC)nn1COCCOC(C)=O | inactive
10 | COC(=O)c1nc(Sc2ccc(C(F)(F)F)cc2)n(COCCOC(C)=O)n1 | inactive
11 | COC(=O)c1nc(Sc2cccc(C)c2)n(COCCOC(C)=O)n1 | inactive
12 | NC(=O)c1nc(Sc2ccc(F)cc2)n(COCCO)n1 | inactive
13 | COC(=O)c1nc(Sc2ccccc2C(F)(F)F)n(COCCOC(C)=O)n1 | inactive
14 | NC(=O)c1nc(Sc2ccc3ccccc3c2)n(COCCO)n1 | inactive
15 | Cc1ccc(Sc2nc(C(N)=O)nn2COCCO)cc1 | inactive
16 | COC(=O)c1nc(Sc2cccc(C(F)(F)F)c2)n(COCCOC(C)=O)n1 | inactive
17 | COC(=O)c1nc(Sc2ccc(C)cc2)n(COCCOC(C)=O)n1 | inactive
18 | COC(=O)c1nc(Sc2cccc(F)c2)n(COCCOC(C)=O)n1 | inactive

Row | SMILES | Activity
19 | COc1cccc(Sc2nc(C(N)=O)nn2COCCO)c1 | inactive
20 | COC(=O)c1nc(Sc2ccccc2OC)n(COCCOC(C)=O)n1 | inactive
21 | COC(=O)c1nc(Sc2ccc(OC)cc2)n(COCCOC(C)=O)n1 | inactive
22 | COc1ccccc1Sc1nc(C(N)=O)nn1COCCO | inactive
23 | COC(=O)c1nc(Sc2cccc(OC)c2)n(COCCOC(C)=O)n1 | inactive
24 | Cc1cccc(Sc2nc(C(N)=O)nn2COCCO)c1 | inactive
25 | COC(=O)c1nc(Sc2ccccc2C)n(COCCOC(C)=O)n1 | inactive
26 | NC(=O)c1nc(Sc2ccccc2F)n(COCCO)n1 | inactive
27 | COC(=O)c1nc(Sc2ccc(Cl)cc2)n(COCCOC(C)=O)n1 | inactive
28 | NC(=O)c1nc(SCc2cccc(C(F)(F)F)c2)n(COCCO)n1 | inactive
29 | COC(=O)c1nc(Sc2ccc3ccccc3c2)n(COCCOC(C)=O)n1 | inactive
30 | CC(C)(C)c1ccc(Sc2nc(C(N)=O)nn2COCCO)cc1 | inactive
31 | NC(=O)c1nc(Sc2ccccc2C(F)(F)F)n(COCCO)n1 | inactive
32 | Cc1ccccc1Sc1nc(C(N)=O)nn1COCCO | inactive
33 | COC(=O)c1nc(Sc2ccccc2F)n(COCCOC(C)=O)n1 | inactive
34 | COC(=O)c1nc(SCc2cccc(C(F)(F)F)c2)n(COCCOC(C)=O)n1 | inactive
35 | NC(=O)c1nc(Sc2ccccc2)n(COCCO)n1 | inactive
